Series [1] has as its system C57BL/6 mice. The experiment in a line: APAP-induced ALF model validation. Format: in vivo, mouse. To be noted: APAP 500 mg/kg i.p. In outline:
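Male C57BL/6 mice were housed under SPF conditions with a 12-hour/12-hour light/dark cycle at 22°C and 45 to 60% humidity. APAP was dissolved in physiological saline by heating at 50°C and given intraperitoneally to induce acute liver failure.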

Series [2] addresses P-selectin. The following applies: read-out: natural PSGL-1 binding to P-selectin (Kd); ref [23]; cited from earlier work.

Consider `CC(=O)Nc1ccc(O)cc1` [APAP, acetaminophen], for which, in series [1] (n = 6), the “serum ALT and AST” value was “rising rapidly within 12 hours and peaking at 24 hours”. Also, in series [1] (within 72 hours, n = 10), the mortality of mice result is “over 50%”.

B1: PSGL-1: natural P-selectin ligand on neutrophils (protein, UniProt Q14242 42-412, looked up)
P-selectin glycoprotein …: QATEYEYLDYDFLPETEPPEMLRNSTDTTPLTGPGTPESTTVEPAARRSTGLDAGGAVTELTTELANMGNLSTDSAAMEIQTTQPAATEAQTTQPVPTEAQTTPLAATEAQTTRLTATEAQTTPLAATEAQTTPPAATEAQTTQPTGLEAQTTAPAAMEAQTTAPAAMEAQTTPPAAMEAQTTQTTAMEAQTTAPEATEAQTTQPTATEAQTTPLAAMEALSTEPSATEALSMEPTTKRGLFIPFSVSSVTHKGIPMAASNLSVNYPVGAPDHISVKQCLLAILILALVATIFFVCTVVLAVRLSRKGHMYPVRNYSPTEMVCISSLLPDGGEGPSATANGGLSKAKSPGLTPEPREDREGDDLTLHSFLP
For B1, the equilibrium dissociation constant (Kd) in series [2] was 320 nM.

As a reminder, the Kd is a measure of binding affinity in units of concentration.

Values taken from PMC11887798 (Science Advances, 2025).
